# Results gathered from unrelated publications.
# Target: Activin receptor type-1-like (ACVRL1, Homo sapiens, UniProt P37023)
Compound,effect on,mode,technique,concentration,endpoint,value
CNC(=O)c1cc(Oc2ccc(NC(=O)Nc3ccc(Cl)c(C(F)(F)F)c3)cc2)ccn1,cell-free assay,,,0.5 µM,remaining signal,104%
Cc1ccc(C(=O)Nc2ccc(CN3CCN(C)CC3)c(C(F)(F)F)c2)cc1C#Cc1cnc2cccnn12,cell-free assay,,,23.5 nM,remaining signal,100%
C[C@H](c1cccc(C#N)c1)n1cc(Cl)cc(C(N)=O)c1=N,cell-free assay,,competition with immobilised ligand,1 µM,remaining binding,93%
Cc1sc(C(=O)NC2COC2)cc1-n1cc(NC(=O)Nc2c(F)cccc2Cl)cn1,enzyme activity,inhibitor,,10 µM,remaining activity,78.7%
COc1cc(Nc2c(C#N)cnc3cc(OCCCN4CCN(C)CC4)c(OC)cc23)c(Cl)cc1Cl,cell-free assay,,,0.5 µM,remaining signal,67.6%
O=C(Nc1cnn(-c2csc(C(=O)NC3COC3)c2)c1)Nc1ccccc1Cl,enzyme activity,inhibitor,,5 µM,remaining activity,107%
Nc1ncnc2occ(-c3ccc(NC(=O)Nc4cc(C(F)(F)F)ccc4F)cc3)c12,cell-free assay,,,20 µM,remaining signal,100%
N#Cc1ccc(Nc2ccc3[nH]c(=O)[nH]c3c2)c(Cl)c1,binding,,competition with immobilised ligand,1 µM,remaining binding,100%
CC(C)(C)c1nc2c(s1)c1nc(N)ncc1c1ccc(NS(=O)(=O)c3c(F)cccc3F)c(F)c12,enzyme activity,inhibitor,radiometric,1 µM,remaining activity,87%
COc1cc2c(N3CCN(C(=O)Nc4ccc(OC(C)C)cc4)CC3)ncnc2cc1OCCCN1CCCCC1,cell-free assay,,,0.5 µM,remaining signal,102%
CCS(=O)(=O)c1cc2cc(C[C@](O)(CC(C)(C)c3ccc(F)cc3C(N)=O)C(F)(F)F)[nH]c2cn1,cell-free assay,,competition with immobilised ligand,1 µM,remaining binding,100%
Cc1ccc(C(=O)NCc2ccsc2)cc1C#Cc1cn(C(C)C)c2ncnc(N)c12,enzyme activity,inhibitor,,1 µM,activity vs control,94%
CC(=O)c1c(NS(C)(=O)=O)c2cc(-c3ccc(Cl)cc3)c(-c3ccc(Cl)cc3Cl)nc2n(C)c1=O,cell-free assay,,competition with immobilised ligand,1 µM,remaining binding,100%
C#Cc1cccc(Nc2ncnc3cc(OCCOC)c(OCCOC)cc23)c1,cell-free assay,,,0.5 µM,remaining signal,101%
Cc1ccc(NC(=O)c2ccc(C)c(C(F)(F)F)c2)cc1C#Cc1nn(C2CCC(O)CC2)c2ncnc(N)c12 (stereo not shown),cell-free assay,,,10 µM,remaining signal,71%
CC(C)(O)[C@H]1CC[C@H](Nc2ccc3ncc(-c4cccc(C(F)(F)F)c4)n3n2)CC1,enzyme activity,inhibitor,,1 µM,remaining activity,66.7%
